Test results taken from ChEMBL document CHEMBL5724801, “EUbOPEN Chemogenomics Library - Multiplex” (2024).
“And” between values parts separate entries of the source, which are not always exact repeats. Equal entries are not always repeated.

Legend:
HEK-293T = experiment: Multiplex assay against HEK293T; assay type: toxicity, cell-based; details: human
In short: (§1)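 Imaging took place on a CQ1 microscope at 37°C and 5% CO2 once compound had been added to live cells stained at seeding with Hoechst33342, BioTracker Green Microtubule Cytoskeleton Dye, MitoTracker Red and Annexin V Alexa Fluor 680. CellPathfinder machine-learning gating classed cells as Hoechst high-intensity objects or normal cells, classed normal cells as having healthy, pyknosed or fragmented nuclei, and classed pyknosed cells as mitotic or apoptotic. Tubulin, mitochondrial-mass and membrane-permeability phenotypes are per cents of the healthy-nucleus cells.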

U2OS = experiment: Multiplex assay against U2OS; assay type: toxicity, cell-based; details: human; in short: as §1
[1] = 12 h, 1 µM, compound concentration 1 uM
[2] = 12 h, 10 µM, compound concentration 10 uM
[3] = 24 h, 1 µM, compound concentration 1 uM
[4] = 24 h, 10 µM, compound concentration 10 uM
[5] = 48 h, 1 µM, compound concentration 1 uM
[6] = 48 h, 10 µM, compound concentration 10 uM

**Q.** For `COc1cc(C(=O)N2CC[C@@H](O)[C@@H](N)C2)cc2nc(-c3cc4ccccc4n3CC3CC3)n(C)c12.Cl`, which “Population Apoptotic (%)” value (HEK-293T; [1]) is on record?
**A.** 48% and 70%

**Q.** And the “Population Fragmented Nuclei (%)” value (HEK-293T; [1])?
**A.** 6% and 2%

**Q.** What about the “Population Healthy Nuclei (%)” value (HEK-293T; [1]) of the same compound?
**A.** 79% and 77%

**Q.** What about the “Population Hoechst High Intensity Objects (%)” value (HEK-293T; [1]) of the same compound?
**A.** 10% and 15%

**Q.** What about the “Population Membrane Permeable-Phenotype (%)” value (HEK-293T; [1]) of the same compound?
**A.** 0%

**Q.** And the “Population Mitochondria Different-Phenotype (%)” value (HEK-293T; [1])?
**A.** 56% and 71%

**Q.** And the “Population Mitotic Cells (%)” value (HEK-293T; [1])?
**A.** 51% and 29%

**Q.** And the “Population Normal (%)” value (HEK-293T; [1])?
**A.** 89% and 84%

**Q.** And the “Population Pyknosed Nuclei (%)” value (HEK-293T; [1])?
**A.** 13% and 20%

**Q.** What about the “Population Tubulin-Different-Phenotype (%)” value (HEK-293T; [1]) of the same compound?
**A.** 52% and 37%

**Q.** What about the “Total Cell Count” value (HEK-293T; [1]) of the same compound?
**A.** 398 and 281

**Q.** And the “Population Apoptotic (%)” value (HEK-293T; [2])?
**A.** 71%

**Q.** What about the “Population Fragmented Nuclei (%)” value (HEK-293T; [2]) of the same compound?
**A.** 5% and 4%

**Q.** And the “Population Healthy Nuclei (%)” value (HEK-293T; [2])?
**A.** 66% and 80%

**Q.** And the “Population Hoechst High Intensity Objects (%)” value (HEK-293T; [2])?
**A.** 21% and 18%

**Q.** What about the “Population Membrane Permeable-Phenotype (%)” value (HEK-293T; [2]) of the same compound?
**A.** 0% and 2%

**Q.** And the “Population Mitochondria Different-Phenotype (%)” value (HEK-293T; [2])?
**A.** 90% and 88%

**Q.** What about the “Population Mitotic Cells (%)” value (HEK-293T; [2]) of the same compound?
**A.** 28%

**Q.** And the “Population Normal (%)” value (HEK-293T; [2])?
**A.** 78% and 81%

**Q.** And the “Population Pyknosed Nuclei (%)” value (HEK-293T; [2])?
**A.** 28% and 15%

**Q.** And the “Population Tubulin-Different-Phenotype (%)” value (HEK-293T; [2])?
**A.** 79% and 72%

**Q.** What about the “Total Cell Count” value (HEK-293T; [2]) of the same compound?
**A.** 260 and 350

**Q.** What about the “Population Apoptotic (%)” value (HEK-293T; [3]) of the same compound?
**A.** 42% and 60%

**Q.** What about the “Population Fragmented Nuclei (%)” value (HEK-293T; [3]) of the same compound?
**A.** 9% and 7%

**Q.** And the “Population Healthy Nuclei (%)” value (HEK-293T; [3])?
**A.** 77% and 79%

**Q.** What about the “Population Hoechst High Intensity Objects (%)” value (HEK-293T; [3]) of the same compound?
**A.** 6% and 12%

**Q.** And the “Population Membrane Permeable-Phenotype (%)” value (HEK-293T; [3])?
**A.** 0%

**Q.** And the “Population Mitochondria Different-Phenotype (%)” value (HEK-293T; [3])?
**A.** 42% and 64%

**Q.** And the “Population Mitotic Cells (%)” value (HEK-293T; [3])?
**A.** 57% and 39%

**Q.** And the “Population Normal (%)” value (HEK-293T; [3])?
**A.** 93% and 87%

**Q.** And the “Population Pyknosed Nuclei (%)” value (HEK-293T; [3])?
**A.** 13% and 12%

**Q.** What about the “Population Tubulin-Different-Phenotype (%)” value (HEK-293T; [3]) of the same compound?
**A.** 33% and 30%

**Q.** What about the “Total Cell Count” value (HEK-293T; [3]) of the same compound?
**A.** 527 and 363

**Q.** What about the “Population Apoptotic (%)” value (HEK-293T; [4]) of the same compound?
**A.** 58% and 65%

**Q.** What about the “Population Fragmented Nuclei (%)” value (HEK-293T; [4]) of the same compound?
**A.** 8% and 6%

**Q.** What about the “Population Healthy Nuclei (%)” value (HEK-293T; [4]) of the same compound?
**A.** 70% and 78%

**Q.** And the “Population Hoechst High Intensity Objects (%)” value (HEK-293T; [4])?
**A.** 18% and 21%

**Q.** What about the “Population Membrane Permeable-Phenotype (%)” value (HEK-293T; [4]) of the same compound?
**A.** 0%

**Q.** What about the “Population Mitochondria Different-Phenotype (%)” value (HEK-293T; [4]) of the same compound?
**A.** 94% and 92%

**Q.** And the “Population Mitotic Cells (%)” value (HEK-293T; [4])?
**A.** 41% and 34%

**Q.** And the “Population Normal (%)” value (HEK-293T; [4])?
**A.** 81% and 78%

**Q.** And the “Population Pyknosed Nuclei (%)” value (HEK-293T; [4])?
**A.** 20% and 15%

**Q.** What about the “Population Tubulin-Different-Phenotype (%)” value (HEK-293T; [4]) of the same compound?
**A.** 78% and 74%

**Q.** And the “Total Cell Count” value (HEK-293T; [4])?
**A.** 312 and 411

**Q.** What about the “Population Apoptotic (%)” value (HEK-293T; [5]) of the same compound?
**A.** 24% and 64%

**Q.** What about the “Population Fragmented Nuclei (%)” value (HEK-293T; [5]) of the same compound?
**A.** 9%

**Q.** What about the “Population Healthy Nuclei (%)” value (HEK-293T; [5]) of the same compound?
**A.** 79% and 80%

**Q.** What about the “Population Hoechst High Intensity Objects (%)” value (HEK-293T; [5]) of the same compound?
**A.** 5% and 7%

**Q.** And the “Population Membrane Permeable-Phenotype (%)” value (HEK-293T; [5])?
**A.** 0%

**Q.** What about the “Population Mitochondria Different-Phenotype (%)” value (HEK-293T; [5]) of the same compound?
**A.** 37% and 48%

**Q.** And the “Population Mitotic Cells (%)” value (HEK-293T; [5])?
**A.** 75% and 36%

**Q.** What about the “Population Normal (%)” value (HEK-293T; [5]) of the same compound?
**A.** 94% and 92%

**Q.** What about the “Population Pyknosed Nuclei (%)” value (HEK-293T; [5]) of the same compound?
**A.** 10%

**Q.** And the “Population Tubulin-Different-Phenotype (%)” value (HEK-293T; [5])?
**A.** 28% and 22%

**Q.** What about the “Total Cell Count” value (HEK-293T; [5]) of the same compound?
**A.** 816 and 520

**Q.** And the “Population Apoptotic (%)” value (HEK-293T; [6])?
**A.** 76%

**Q.** What about the “Population Fragmented Nuclei (%)” value (HEK-293T; [6]) of the same compound?
**A.** 13%

**Q.** And the “Population Healthy Nuclei (%)” value (HEK-293T; [6])?
**A.** 68% and 75%

**Q.** And the “Population Hoechst High Intensity Objects (%)” value (HEK-293T; [6])?
**A.** 18% and 23%

**Q.** And the “Population Membrane Permeable-Phenotype (%)” value (HEK-293T; [6])?
**A.** 0%

**Q.** What about the “Population Mitochondria Different-Phenotype (%)” value (HEK-293T; [6]) of the same compound?
**A.** 89% and 87%

**Q.** What about the “Population Mitotic Cells (%)” value (HEK-293T; [6]) of the same compound?
**A.** 23%

**Q.** What about the “Population Normal (%)” value (HEK-293T; [6]) of the same compound?
**A.** 81% and 76%

**Q.** What about the “Population Pyknosed Nuclei (%)” value (HEK-293T; [6]) of the same compound?
**A.** 17% and 10%

**Q.** And the “Population Tubulin-Different-Phenotype (%)” value (HEK-293T; [6])?
**A.** 81% and 74%

**Q.** And the “Total Cell Count” value (HEK-293T; [6])?
**A.** 386 and 467

**Q.** What about the “Population Apoptotic (%)” value (U2OS; [1]) of the same compound?
**A.** 50% and 75%

**Q.** What about the “Population Fragmented Nuclei (%)” value (U2OS; [1]) of the same compound?
**A.** 32% and 15%

**Q.** What about the “Population Healthy Nuclei (%)” value (U2OS; [1]) of the same compound?
**A.** 53% and 75%

**Q.** And the “Population Hoechst High Intensity Objects (%)” value (U2OS; [1])?
**A.** 4% and 1%

**Q.** And the “Population Membrane Permeable-Phenotype (%)” value (U2OS; [1])?
**A.** 38% and 20%

**Q.** And the “Population Mitochondria Different-Phenotype (%)” value (U2OS; [1])?
**A.** 16% and 18%

**Q.** And the “Population Mitotic Cells (%)” value (U2OS; [1])?
**A.** 50% and 25%

**Q.** And the “Population Normal (%)” value (U2OS; [1])?
**A.** 95% and 98%

**Q.** And the “Population Pyknosed Nuclei (%)” value (U2OS; [1])?
**A.** 14% and 8%

**Q.** What about the “Population Tubulin-Different-Phenotype (%)” value (U2OS; [1]) of the same compound?
**A.** 29% and 15%

**Q.** And the “Total Cell Count” value (U2OS; [1])?
**A.** 223 and 92

**Q.** What about the “Population Apoptotic (%)” value (U2OS; [2]) of the same compound?
**A.** 68% and 56%

**Q.** What about the “Population Fragmented Nuclei (%)” value (U2OS; [2]) of the same compound?
**A.** 23% and 16%

**Q.** What about the “Population Healthy Nuclei (%)” value (U2OS; [2]) of the same compound?
**A.** 38% and 61%

**Q.** And the “Population Hoechst High Intensity Objects (%)” value (U2OS; [2])?
**A.** 6% and 5%

**Q.** What about the “Population Membrane Permeable-Phenotype (%)” value (U2OS; [2]) of the same compound?
**A.** 75% and 79%

**Q.** What about the “Population Mitochondria Different-Phenotype (%)” value (U2OS; [2]) of the same compound?
**A.** 88% and 91%

**Q.** And the “Population Mitotic Cells (%)” value (U2OS; [2])?
**A.** 31% and 44%

**Q.** What about the “Population Normal (%)” value (U2OS; [2]) of the same compound?
**A.** 93% and 94%

**Q.** What about the “Population Pyknosed Nuclei (%)” value (U2OS; [2]) of the same compound?
**A.** 37% and 22%

**Q.** And the “Population Tubulin-Different-Phenotype (%)” value (U2OS; [2])?
**A.** 96% and 94%

**Q.** What about the “Total Cell Count” value (U2OS; [2]) of the same compound?
**A.** 208 and 120

**Q.** And the “Population Apoptotic (%)” value (U2OS; [3])?
**A.** 78% and 75%

**Q.** And the “Population Fragmented Nuclei (%)” value (U2OS; [3])?
**A.** 28% and 18%

**Q.** What about the “Population Healthy Nuclei (%)” value (U2OS; [3]) of the same compound?
**A.** 54% and 69%

**Q.** And the “Population Hoechst High Intensity Objects (%)” value (U2OS; [3])?
**A.** 3% and 2%

**Q.** And the “Population Membrane Permeable-Phenotype (%)” value (U2OS; [3])?
**A.** 19% and 17%

**Q.** What about the “Population Mitochondria Different-Phenotype (%)” value (U2OS; [3]) of the same compound?
**A.** 14% and 18%

**Q.** What about the “Population Mitotic Cells (%)” value (U2OS; [3]) of the same compound?
**A.** 21% and 25%

**Q.** And the “Population Normal (%)” value (U2OS; [3])?
**A.** 96% and 97%

**Q.** And the “Population Pyknosed Nuclei (%)” value (U2OS; [3])?
**A.** 17% and 11%

**Q.** And the “Population Tubulin-Different-Phenotype (%)” value (U2OS; [3])?
**A.** 12% and 17%
